Test results: ChEMBL document CHEMBL3758071, “Phomanolides A and B from the Fungus Phoma sp.: Meroterpenoids Derived from a Putative Tropolonic Sesquiterpene via Hetero-Diels-Alder Reactions” (J Nat Prod, 2015)
Activity calls are given as the source filed them. The rule behind the calls is not given here.

Columns and labels:
Assay type in all cases: functional, cell-based
[1] = test system: HeLa; assay: Antiproliferative activity against human HeLa cells after 48 hrs by MTT assay
How it was run: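 HeLa cells were grown in RPMI 1640 with 10% FBS at 37 °C and 5% CO2 and seeded at 10^4 per well overnight. Serial dilutions (DMSO stock 10 mg/mL; vehicle 0.2% DMSO) were applied for 4 h at 37 °C, then the medium was replaced with fresh DMEM for 48 h. MTT (0.5 mg/mL) was added for 3 h in the dark, formazan dissolved in DMSO, and absorbance read at 540 nm. IC50 reported.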

[2] = test system: SH-SY5Y; assay: Antiproliferative activity against human SH-SY5Y cells after 48 hrs by MTT assay
How it was run: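 SH-SY5Y cells were grown in DMEM with 10% FBS at 37 °C and 5% CO2, seeded at 10^4 cells/well and left to attach overnight. Cells were exposed to serial dilutions from a 10 mg/mL DMSO stock (vehicle 0.2% DMSO) for 4 h at 37 °C, then grown 48 h in fresh DMEM. MTT (0.5 mg/mL) was added for 3 h in the dark, formazan dissolved in DMSO, and absorbance read at 540 nm.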

[3] = test system: U-251; assay: Antiproliferative activity against human U251 cells after 48 hrs by MTT assay; conditions: U-251, 48 h
How it was run: (§1)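 H4 and U251 glioma cells were maintained in MEM-EBSS with 10% FBS at 37 °C and 5% CO2. Cells were plated at 10^4 per well and attached overnight. They were treated 4 h with serially diluted compound (DMSO stock 10 mg/mL; vehicle 0.2% DMSO), then given fresh DMEM for 48 h. MTT (0.5 mg/mL) was added for 3 h, DMSO used to solubilise, and A540 read. IC50 reported.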

[4] = Antiproliferative activity against human H4 cells after 48 hrs by MTT assay; conditions: H4, 48 h; how it was run: as §1
[5] = Antiproliferative activity against human HCT116 cells after 48 hrs by MTT assay; conditions: HCT-116, 48 h
How it was run: (§2)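 A549, T24 and HCT116 cells were grown in McCoy's 5A with 10% FBS at 37 °C and 5% CO2. Cells were seeded at 10^4 per well and attached overnight. They were exposed for 4 h to serial dilutions (DMSO stock 10 mg/mL; vehicle 0.2% DMSO), then grown 48 h in fresh DMEM. MTT (0.5 mg/mL) was added for 3 h, formazan dissolved in DMSO, and A540 read. IC50 reported.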

[6] = test system: A549; assay: Antiproliferative activity against human A549 cells after 48 hrs by MTT assay; conditions: A549, 48 h; how it was run: as §2
[7] = Antiproliferative activity against human T24 cells after 48 hrs by MTT assay; conditions: T-24, 48 h; how it was run: as §2
[8] = test system: SH-SY5Y; assay: Antiproliferative activity against human SH-SY5Y cells at 20 ug/ml after 48 hrs by MTT assay
[9] = test system: U-251; assay: Antiproliferative activity against human U251 cells at 20 ug/ml after 48 hrs by MTT assay
[10] = test system: H4; assay: Antiproliferative activity against human H4 cells at 20 ug/ml after 48 hrs by MTT assay
[11] = test system: A549; assay: Antiproliferative activity against human A549 cells at 20 ug/ml after 48 hrs by MTT assay
[12] = test system: T-24; assay: Antiproliferative activity against human T24 cells at 20 ug/ml after 48 hrs by MTT assay
[13] = test system: HCT-116; assay: Antiproliferative activity against human HCT116 cells at 20 ug/ml after 48 hrs by MTT assay
[14] = test system: HeLa; assay: Antiproliferative activity against human HeLa cells at 20 ug/ml after 48 hrs by MTT assay

| IC50 [2] [µM] | Structure (SMILES) | IC50 [1] [µM] | IC50 [3] [nM] | IC50 [4] [nM] | IC50 [5] [nM] | IC50 [6] [nM] | IC50 [7] [nM] | Activity [8] | Activity [9] | Activity [10] | Activity [11] | Activity [12] | Activity [13] | Activity [14] |
| --- | --- | --- | --- | --- | --- | --- | --- | --- | --- | --- | --- | --- | --- | --- |
| 81.1 | CC1=CC(=O)O[C@@]12C[C@H]1C[C@H](O)[C@@]3(C)Oc4cc(O)cc(C)c4C[C@H]3CC(C)(C)/C=C/C[C@]1(C)O/C2=C\C(=O)O | 14.3 | – | – | – | – | – | – | – | – | – | – | – | – |
| > 100 | Cn1nnc2c(C(N)=O)ncn2c1=O [TEMOZOLOMIDE] | – | > 100000 | > 100000 | – | – | – | – | – | – | – | – | – | – |
| – | C/C1=C/CC(C)(C)[C@@H]2O[C@H]2C[C@@]2(C)O[C@@H]2C[C@@H]1O | – | – | – | – | – | – | inactive | inactive | inactive | inactive | inactive | inactive | inactive |
| – | C/C1=C/CC(C)(C)/C=C/C[C@]2(C)OC3=CC(=O)O[C@]4(C)CC(=O)O[C@]34C[C@H]2C[C@@H]1O | – | – | – | – | – | – | inactive | inactive | inactive | inactive | inactive | inactive | inactive |

| Structure (SMILES) | IC50 [2] [µM] | IC50 [1] [µM] | IC50 [3] [nM] | IC50 [4] [nM] | IC50 [5] [nM] | IC50 [6] [nM] | IC50 [7] [nM] | Activity [8] | Activity [9] | Activity [10] | Activity [11] | Activity [12] | Activity [13] | Activity [14] |
| --- | --- | --- | --- | --- | --- | --- | --- | --- | --- | --- | --- | --- | --- | --- |
| Cc1cc(=O)c(O)cc2c1C[C@H]1CC(C)(C)/C=C/C[C@]3(C)Oc4cc(O)c(=O)cc(C)c4C[C@H]3C[C@H](O)[C@@]1(C)O2 | 0.08 | 0.0082 | 100 | 130 | 31.2 | 30.6 | 12.5 | – | – | – | – | – | – | – |
